{
  "source": "ChEMBL document CHEMBL4270537",
  "about": "“Design and biological evaluation of novel triaryl pyrazoline derivatives with dioxane moiety for selective BRAFV600E inhibition” (Eur J Med Chem, 2018)",
  "key": {"[1]": {"molecular_target": "Serine/threonine-protein kinase B-raf (Mus musculus, UniProt P28028, V600E)", "sequence (P28028 whole entry, looked up, stated change not applied)": "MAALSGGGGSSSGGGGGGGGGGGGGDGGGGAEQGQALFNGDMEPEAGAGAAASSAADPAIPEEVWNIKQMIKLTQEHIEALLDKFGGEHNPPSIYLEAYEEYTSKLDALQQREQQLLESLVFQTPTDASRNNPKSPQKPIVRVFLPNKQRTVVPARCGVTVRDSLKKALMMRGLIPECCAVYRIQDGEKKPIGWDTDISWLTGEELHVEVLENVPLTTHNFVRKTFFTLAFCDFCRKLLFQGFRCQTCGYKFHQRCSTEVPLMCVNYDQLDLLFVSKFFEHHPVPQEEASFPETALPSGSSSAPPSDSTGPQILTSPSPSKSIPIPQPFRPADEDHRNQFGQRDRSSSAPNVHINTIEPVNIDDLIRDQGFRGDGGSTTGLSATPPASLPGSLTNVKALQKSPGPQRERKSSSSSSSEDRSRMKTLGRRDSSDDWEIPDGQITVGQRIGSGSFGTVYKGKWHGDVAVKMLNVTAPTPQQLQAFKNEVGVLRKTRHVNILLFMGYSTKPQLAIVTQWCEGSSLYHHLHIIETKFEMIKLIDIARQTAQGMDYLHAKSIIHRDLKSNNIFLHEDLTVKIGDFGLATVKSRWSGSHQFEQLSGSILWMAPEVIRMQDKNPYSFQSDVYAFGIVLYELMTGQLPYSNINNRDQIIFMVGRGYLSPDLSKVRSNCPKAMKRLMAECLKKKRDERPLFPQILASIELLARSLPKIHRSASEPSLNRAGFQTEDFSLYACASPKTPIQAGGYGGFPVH", "experiment": "Inhibition of mouse full length GST-tagged BRAF V600E mutant using recombinant human full length N-terminal His-tagged MEK1 as substrate preincubated for 1 hr followed by substrate addition measured after 25 mins"}, "[2]": {"molecular_target": "T1, Serine/threonine-protein kinase B-raf (Homo sapiens, UniProt P15056)", "T1 sequence (P15056 whole entry)": "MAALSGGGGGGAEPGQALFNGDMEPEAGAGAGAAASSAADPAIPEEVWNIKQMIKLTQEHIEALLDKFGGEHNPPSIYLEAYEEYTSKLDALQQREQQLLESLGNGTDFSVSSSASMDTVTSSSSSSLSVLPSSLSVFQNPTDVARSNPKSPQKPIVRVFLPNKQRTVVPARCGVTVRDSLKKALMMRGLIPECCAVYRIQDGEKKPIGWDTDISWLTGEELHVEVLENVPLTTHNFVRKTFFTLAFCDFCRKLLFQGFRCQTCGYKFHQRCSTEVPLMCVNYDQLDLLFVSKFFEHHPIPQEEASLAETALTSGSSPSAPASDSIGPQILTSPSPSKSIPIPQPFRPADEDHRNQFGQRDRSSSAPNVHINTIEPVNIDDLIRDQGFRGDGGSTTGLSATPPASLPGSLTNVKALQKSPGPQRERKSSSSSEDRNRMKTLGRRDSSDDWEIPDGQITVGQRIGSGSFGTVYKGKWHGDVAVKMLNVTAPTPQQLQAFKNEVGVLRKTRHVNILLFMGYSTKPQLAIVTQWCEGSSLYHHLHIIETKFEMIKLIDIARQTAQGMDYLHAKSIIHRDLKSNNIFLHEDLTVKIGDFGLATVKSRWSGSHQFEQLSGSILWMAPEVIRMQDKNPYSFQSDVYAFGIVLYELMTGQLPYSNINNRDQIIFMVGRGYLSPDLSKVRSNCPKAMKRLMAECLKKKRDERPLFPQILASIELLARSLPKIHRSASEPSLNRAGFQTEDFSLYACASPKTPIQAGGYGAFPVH", "experiment": "Inhibition of recombinant human full length GST-tagged wild type BRAF expressed in baculovirus expression system using recombinant human full length N-terminal His-tagged MEK1 as substrate preincubated for 1 hr followed by substrate addition measured after 25 mins"}, "[3]": {"tested_on": "A-375", "experiment": "Antiproliferative activity against human A375 cells after 48 hrs by MTT assay", "assay_type": "functional", "conditions": "A-375, 48 h", "procedure,_shortened": "(§1)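 MTT reduction assay. Cell lines grown to log phase in DMEM with 10% FBS (A375 in DMEM with sodium pyruvate added), seeded at 10⁴ cells/well in 96-well plates. Three replicate wells per concentration, each assay run three times, GI50 averaged.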"}, "[4]": {"tested_on": "HCT-116", "experiment": "Antiproliferative activity against human HCT116 cells after 48 hrs by MTT assay", "assay_type": "functional", "conditions": "HCT-116, 48 h", "procedure,_shortened": "as §1"}, "[5]": {"experiment": "Cytotoxicity against human LO2 cells assessed as decrease in cell viability after 48 hrs by MTT assay", "assay_type": "cell-based, L02", "procedure,_shortened": "as §1"}, "[6]": {"molecular_target": "Dual specificity mitogen-activated protein kinase kinase; MEK1/2 (Homo sapiens, UniProt P36507+Q02750)", "experiment": "Inhibition of MEK1/2 (unknown origin)", "assay_type": "protein assay"}, "[7]": {"tested_on": "A-375", "experiment": "Induction of apoptosis in human A375 cells assessed as viable cells at 2 uM after 48 hrs by Annexin V-FITC/PI staining based flow cytometry (reference value: 89.4%)", "assay_type": "functional", "conditions": "A-375, 48 h, read-out: Activity"}, "[8]": {"tested_on": "A-375", "experiment": "Induction of apoptosis in human A375 cells assessed as early apoptotic cells at 2 uM after 48 hrs by Annexin V-FITC/PI staining based flow cytometry (reference value: 5.42%)", "assay_type": "functional", "procedure,_shortened": "(§2)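 Apoptosis time course. A375 cells in 24-well plates (about 10⁵/well) at 2 µM for 0, 24, 48 and 72 h. Harvested by trypsin, washed in PBS, stained 15 min at room temperature in the dark with Annexin V-FITC/PI, analysed by flow cytometry.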"}, "[9]": {"tested_on": "A-375", "experiment": "Induction of apoptosis in human A375 cells assessed as late apoptotic cells at 2 uM after 48 hrs by Annexin V-FITC/PI staining based flow cytometry (reference value: 3.61%)", "assay_type": "functional", "procedure,_shortened": "as §2"}, "[10]": {"tested_on": "A-375", "experiment": "Induction of apoptosis in human A375 cells assessed as early apoptotic cells at 2 uM after 72 hrs by Annexin V-FITC/PI staining based flow cytometry (reference value: 5.42%)", "assay_type": "functional", "procedure,_shortened": "as §2"}, "[11]": {"tested_on": "A-375", "experiment": "Induction of apoptosis in human A375 cells assessed as early apoptotic cells at 2.5 uM after 24 hrs by Annexin V-FITC/PI staining based flow cytometry (reference value: 5.45%)", "assay_type": "functional"}, "[12]": {"tested_on": "A-375", "experiment": "Induction of apoptosis in human A375 cells assessed as late apoptotic cells at 2.5 uM after 24 hrs by Annexin V-FITC/PI staining based flow cytometry (reference value: 4.26%)", "assay_type": "functional"}, "[13]": {"tested_on": "A-375", "experiment": "Induction of apoptosis in human A375 cells assessed as necrotic cells at 2.5 uM after 24 hrs by Annexin V-FITC/PI staining based flow cytometry (reference value: 1.61%)", "assay_type": "functional"}, "[14]": {"tested_on": "A-375", "experiment": "Induction of apoptosis in human A375 cells assessed as early apoptotic cells at 5 uM after 24 hrs by Annexin V-FITC/PI staining based flow cytometry (reference value: 5.45%)", "assay_type": "functional"}, "[15]": {"tested_on": "A-375", "experiment": "Induction of apoptosis in human A375 cells assessed as early apoptotic cells at 10 uM after 24 hrs by Annexin V-FITC/PI staining based flow cytometry (reference value: 5.45%)", "assay_type": "functional"}, "[16]": {"tested_on": "A-375", "experiment": "Induction of apoptosis in human A375 cells assessed as viable cells at 20 uM after 24 hrs by Annexin V-FITC/PI staining based flow cytometry (reference value: 88.7%)", "assay_type": "functional", "conditions": "A-375, 24 h, read-out: Activity"}, "[17]": {"tested_on": "A-375", "experiment": "Induction of apoptosis in human A375 cells assessed as early apoptotic cells at 20 uM after 24 hrs by Annexin V-FITC/PI staining based flow cytometry (reference value: 5.45%)", "assay_type": "functional"}, "[18]": {"tested_on": "A-375", "experiment": "Cell cycle arrest in human A375 cells assessed as accumulation at G2/M phase at 2 uM after 48 hrs by propidium iodide staining based flow cytometry (reference value: 5.1%)", "assay_type": "functional"}, "[19]": {"tested_on": "A-375", "experiment": "Cell cycle arrest in human A375 cells assessed as accumulation at G1 phase at 2 uM after 72 hrs by propidium iodide staining based flow cytometry (reference value: 73.6%)", "assay_type": "functional"}, "[20]": {"experiment": "Effect on total ERK1/2 protein level in human WM1361 cells after 30 mins by Western blot analysis", "assay_type": "ADME, cell-based", "conditions": "0.5 h", "procedure,_shortened": "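Western blot. Cells rinsed in cold PBS, lysed 30 min on ice in RIPA with protease inhibitors (1:100), cleared at 12,000 g, 4 °C. Protein measured by BCA, resolved by SDS-PAGE, transferred to PVDF, blocked in skim milk. Primary antibodies 1:500 overnight at 4 °C; secondary 1:5000 for 1 h at room temperature.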"}, "[21]": {"tested_on": "Serine/threonine-protein kinase B-raf (Homo sapiens), P15056 [V600E]", "sequence (P15056 whole entry V600E)": "as the sequence (P15056 whole entry) above, with V600E counted along it", "experiment": "Inhibition of BRAF V600E mutant in human A375 cells assessed as decrease in MEK1/2 phosphorylation after 30 mins by Western blot analysis", "assay_type": "cell-based", "procedure,_shortened": "(§3)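 A375 cells treated with compound at 0, 0.05, 0.1 and 0.5 µM, then PBS-rinsed and lysed in RIPA with protease inhibitors on ice for 30 min. Lysate was cleared at 12,000 g, 4 °C, and protein assayed by BCA. Samples run on SDS-PAGE and transferred to PVDF. Membranes were milk-blocked, probed with primary antibody (1:500) overnight at 4 °C, then secondary antibody (1:5000) for 1 h at room temperature.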"}, "[22]": {"tested_on": "Serine/threonine-protein kinase B-raf (Homo sapiens), P15056 [V600E]", "experiment": "Inhibition of BRAF V600E mutant in human A375 cells assessed as decrease in ERK1/2 phosphorylation after 30 mins by Western blot analysis", "assay_type": "cell-based", "procedure,_shortened": "as §3"}, "[23]": {"molecular_target": "T1, Serine/threonine-protein kinase B-raf", "experiment": "Inhibition of wild type BRAF in human WM1361 cells assessed as decrease in MEK1/2 phosphorylation up to 5 uM after 30 mins by Western blot analysis", "assay_type": "cell-based"}, "[24]": {"molecular_target": "T1, Serine/threonine-protein kinase B-raf", "experiment": "Inhibition of wild type BRAF in human WM1361 cells assessed as decrease in ERK1/2 phosphorylation up to 5 uM after 30 mins by Western blot analysis", "assay_type": "cell-based"}, "[25]": {"tested_on": "A-375", "experiment": "Antitumor activity against human A375 cells xenografted in nude mouse assessed as decrease in tumor weight at 10 mg/kg, ip administered every second day for 14 days and measured on day 15 relative to control", "assay_type": "functional", "procedure,_shortened": "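A375 cells, 3 × 10⁶ in 0.1 mL cold PBS, injected subcutaneously into right flank of nude mice. Treatment began when tumors reached ~100 mm³; mice randomized, 5 per group. Compound suspended in olive oil, given intraperitoneally every second day for 14 days. Body weight recorded every two days; tumors excised and weighed on day 15.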"}, "[26]": {"tested_on": "Mus musculus", "experiment": "Toxicity in nude mouse xenografted with human A375 cells assessed as body weight loss at 5 to 10 mg/kg, ip administered every second day for 14 days and measured every 2 days", "assay_type": "organism-based", "conditions": "in vivo", "procedure,_shortened": "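Nude mice bearing subcutaneous right-flank A375 xenografts (3×10⁶ cells in cold PBS) were randomized into groups of 5 at about 100 mm³. Compounds were suspended in olive oil and given intraperitoneally every second day for 14 days. Body weight was recorded every two days.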"}},
  "note": "Activity calls are given as the source filed them. The calls are words filed in the database; no cut-off is given here.",
  "data": [
    {"smiles": "COc1cccc(C2=NN(C(=S)Nc3ccccc3)C(c3ccc4c(c3)OCCO4)C2)c1", "note": "(stereo unspecified)", "values": [
      {"measurement": "IC50", "setting": "[1]", "value": 0.06, "unit": "µM"},
      {"measurement": "IC50", "setting": "[2]", "value": "> 200", "unit": "µM"},
      {"measurement": "GI50", "setting": "[3]", "value": 0.52, "unit": "µM"},
      {"measurement": "GI50", "setting": "[4]", "value": "> 200", "unit": "µM"},
      {"measurement": "GI50 at 48 h", "setting": "[5]", "value": "> 200", "unit": "µM"},
      {"measurement": "IC50", "setting": "[6]", "value": 195, "unit": "µM"},
      {"measurement": "viability at 2 µM", "setting": "[7]", "value": 74.5, "unit": "%"},
      {"measurement": "Activity", "setting": "[8]", "value": 17.1, "unit": "%"},
      {"measurement": "Activity", "setting": "[9]", "value": 5.37, "unit": "%"},
      {"measurement": "Activity", "setting": "[10]", "value": 20.2, "unit": "%"},
      {"measurement": "Activity", "setting": "[11]", "value": 16.7, "unit": "%"},
      {"measurement": "Activity", "setting": "[12]", "value": 5.43, "unit": "%"},
      {"measurement": "Activity", "setting": "[13]", "value": 3.46, "unit": "%"},
      {"measurement": "Activity", "setting": "[14]", "value": 23.4, "unit": "%"},
      {"measurement": "Activity", "setting": "[15]", "value": 45, "unit": "%"},
      {"measurement": "viability at 20 µM", "setting": "[16]", "value": 36.2, "unit": "%"},
      {"measurement": "Activity", "setting": "[17]", "value": 49.6, "unit": "%"},
      {"measurement": "Activity", "setting": "[18]", "value": 15, "unit": "%"},
      {"measurement": "Activity", "setting": "[19]", "value": 35.6, "unit": "%"},
      {"measurement": "Activity", "setting": "[20]", "value": "Non-Toxic"},
      {"measurement": "inhibition", "setting": "[21]", "value": "Dose-dependent effect"},
      {"measurement": "inhibition", "setting": "[22]", "value": "Dose-dependent effect"},
      {"measurement": "inhibition", "setting": "[23]", "value": "inactive"},
      {"measurement": "inhibition", "setting": "[24]", "value": "inactive"},
      {"measurement": "fold change (FC)", "setting": "[25]", "value": 2},
      {"measurement": "Activity", "setting": "[26]", "value": "Non-Toxic"}
    ]}
  ]
}
